Several values for one entry are separate records, joined by “and”; a condition that tells them apart may be missing. Equal entries are not always repeated.
Test system: Fibroblast
Assay: Multiplex assay against human fibroblast
Type: toxicity, cell-based
Outline: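 Values for tubulin, mitochondrial-mass and membrane-permeability phenotypes are per cents of cells with healthy nuclei. These cells were identified by CellPathfinder machine-learning gating of live cells that had been stained at seeding with Hoechst33342, BioTracker Green Microtubule Cytoskeleton Dye, MitoTracker Red and Annexin V Alexa Fluor 680 and imaged on a CQ1 microscope at 37°C and 5% CO2 after compound addition. The gating first set Hoechst high-intensity objects apart from normal cells, then split normal cells into healthy, pyknosed or fragmented nuclei, and pyknosed cells into mitotic or apoptotic.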

[1] = 12 h, 1 µM, compound concentration 1 uM
[2] = 12 h, 10 µM, compound concentration 10 uM
[3] = 24 h, 1 µM, compound concentration 1 uM
[4] = 24 h, 10 µM, compound concentration 10 uM
[5] = 48 h, 1 µM, compound concentration 1 uM
[6] = 48 h, 10 µM, compound concentration 10 uM

C[C@H]1[C@H]2CC[C@H]3[C@@H]4CC=C5C[C@@H](N(C)C)CC[C@]5(C)[C@H]4CC[C@]23CN1C [CONESSINE]
Population Apoptotic (%) [1]: 45% and 29% | Population Fragmented Nuclei (%) [1]: 15% and 33% | Population Healthy Nuclei (%) [1]: 73% and 41% | Population Hoechst High Intensity Objects (%) [1]: 1% and 2% | Population Membrane Permeable-Phenotype (%) [1]: 0% and 7% | Population Mitochondria Different-Phenotype (%) [1]: 8% and 2% | Population Mitotic Cells (%) [1]: 55% and 70% | Population Normal (%) [1]: 98% and 97% | Population Pyknosed Nuclei (%) [1]: 11% and 24% | Population Tubulin-Different-Phenotype (%) [1]: 19% and 46% | Total Cell Count [1]: 174 and 101 | Population Apoptotic (%) [2]: 37% and 43% | Population Fragmented Nuclei (%) [2]: 26% | Population Healthy Nuclei (%) [2]: 60% and 45% | Population Hoechst High Intensity Objects (%) [2]: 3% | Population Membrane Permeable-Phenotype (%) [2]: 5% and 8% | Population Mitochondria Different-Phenotype (%) [2]: 10% and 4% | Population Mitotic Cells (%) [2]: 62% and 56% | Population Normal (%) [2]: 96% | Population Pyknosed Nuclei (%) [2]: 13% and 28% | Population Tubulin-Different-Phenotype (%) [2]: 32% and 58% | Total Cell Count [2]: 189 and 110 | Population Apoptotic (%) [3]: 43% and 40% | Population Fragmented Nuclei (%) [3]: 13% and 27% | Population Healthy Nuclei (%) [3]: 73% and 48% | Population Hoechst High Intensity Objects (%) [3]: 2% and 4% | Population Mitochondria Different-Phenotype (%) [3]: 4% and 6% | Population Mitotic Cells (%) [3]: 56% and 59% | Population Normal (%) [3]: 97% and 95% | Population Pyknosed Nuclei (%) [3]: 13% and 24% | Population Tubulin-Different-Phenotype (%) [3]: 22% and 61% | Total Cell Count [3]: 175 and 95 | Population Apoptotic (%) [4]: 64% and 36% | Population Fragmented Nuclei (%) [4]: 28% | Population Healthy Nuclei (%) [4]: 61% and 39% | Population Hoechst High Intensity Objects (%) [4]: 3% and 2% | Population Membrane Permeable-Phenotype (%) [4]: 1% and 7% | Population Mitochondria Different-Phenotype (%) [4]: 7% | Population Mitotic Cells (%) [4]: 35% and 63% | Population Normal (%) [4]: 96% and 97% | Population Tubulin-Different-Phenotype (%) [4]: 27% and 60% | Total Cell Count [4]: 190 and 106 | Population Apoptotic (%) [5]: 50% and 47% | Population Fragmented Nuclei (%) [5]: 17% and 37% | Population Healthy Nuclei (%) [5]: 73% and 45% | Population Hoechst High Intensity Objects (%) [5]: 5% and 0% | Population Membrane Permeable-Phenotype (%) [5]: 0% and 17% | Population Mitochondria Different-Phenotype (%) [5]: 3% and 8% | Population Mitotic Cells (%) [5]: 50% and 52% | Population Normal (%) [5]: 94% and 99% | Population Pyknosed Nuclei (%) [5]: 9% and 16% | Population Tubulin-Different-Phenotype (%) [5]: 27% and 63% | Total Cell Count [5]: 178 and 104 | Population Apoptotic (%) [6]: 66% and 27% | Population Fragmented Nuclei (%) [6]: 26% and 29% | Population Healthy Nuclei (%) [6]: 62% and 48% | Population Hoechst High Intensity Objects (%) [6]: 6% and 2% | Population Membrane Permeable-Phenotype (%) [6]: 0% and 8% | Population Mitochondria Different-Phenotype (%) [6]: 4% and 6% | Population Mitotic Cells (%) [6]: 33% and 72% | Population Normal (%) [6]: 93% and 97% | Population Pyknosed Nuclei (%) [6]: 10% and 22% | Population Tubulin-Different-Phenotype (%) [6]: 25% and 62% | Total Cell Count [6]: 190 and 102

CCCOc1ccc2[nH]cc(C3=CCNCC3)c2n1.Cl
Population Apoptotic (%) [1]: 42% and 48% | Population Fragmented Nuclei (%) [1]: 13% and 25% | Population Healthy Nuclei (%) [1]: 71% and 52% | Population Hoechst High Intensity Objects (%) [1]: 2% and 0% | Population Membrane Permeable-Phenotype (%) [1]: 0% and 8% | Population Mitochondria Different-Phenotype (%) [1]: 6% and 2% | Population Mitotic Cells (%) [1]: 57% and 51% | Population Normal (%) [1]: 97% and 99% | Population Pyknosed Nuclei (%) [1]: 15% and 21% | Population Tubulin-Different-Phenotype (%) [1]: 27% and 47% | Total Cell Count [1]: 143 and 137 | Population Apoptotic (%) [2]: 70% and 40% | Population Fragmented Nuclei (%) [2]: 16% and 31% | Population Healthy Nuclei (%) [2]: 70% and 48% | Population Hoechst High Intensity Objects (%) [2]: 4% and 2% | Population Membrane Permeable-Phenotype (%) [2]: 0% and 1% | Population Mitochondria Different-Phenotype (%) [2]: 12% and 10% | Population Mitotic Cells (%) [2]: 29% and 60% | Population Normal (%) [2]: 95% and 97% | Population Pyknosed Nuclei (%) [2]: 13% and 20% | Population Tubulin-Different-Phenotype (%) [2]: 41% and 59% | Total Cell Count [2]: 133 and 125 | Population Apoptotic (%) [3]: 57% and 38% | Population Fragmented Nuclei (%) [3]: 14% and 28% | Population Healthy Nuclei (%) [3]: 76% and 52% | Population Hoechst High Intensity Objects (%) [3]: 2% and 0% | Population Membrane Permeable-Phenotype (%) [3]: 0% and 5% | Population Mitochondria Different-Phenotype (%) [3]: 6% and 5% | Population Mitotic Cells (%) [3]: 42% and 61% | Population Normal (%) [3]: 97% and 100% | Population Pyknosed Nuclei (%) [3]: 9% and 18% | Population Tubulin-Different-Phenotype (%) [3]: 20% and 40% | Total Cell Count [3]: 155 and 140 | Population Apoptotic (%) [4]: 61% and 50% | Population Fragmented Nuclei (%) [4]: 23% and 20% | Population Healthy Nuclei (%) [4]: 64% and 68% | Population Hoechst High Intensity Objects (%) [4]: 1% and 2% | Population Membrane Permeable-Phenotype (%) [4]: 0% and 4% | Population Mitochondria Different-Phenotype (%) [4]: 12% and 8% | Population Mitotic Cells (%) [4]: 38% and 50% | Population Normal (%) [4]: 98% and 97% | Population Pyknosed Nuclei (%) [4]: 11% | Population Tubulin-Different-Phenotype (%) [4]: 36% and 61% | Total Cell Count [4]: 159 and 107 | Population Apoptotic (%) [5]: 69% and 64% | Population Fragmented Nuclei (%) [5]: 17% and 36% | Population Healthy Nuclei (%) [5]: 74% and 53% | Population Hoechst High Intensity Objects (%) [5]: 2% and 4% | Population Membrane Permeable-Phenotype (%) [5]: 0% and 5% | Population Mitochondria Different-Phenotype (%) [5]: 5% and 2% | Population Mitotic Cells (%) [5]: 30% and 35% | Population Normal (%) [5]: 97% and 95% | Population Pyknosed Nuclei (%) [5]: 8% and 9% | Population Tubulin-Different-Phenotype (%) [5]: 23% and 40% | Total Cell Count [5]: 162 and 147 | Population Apoptotic (%) [6]: 73% and 60% | Population Fragmented Nuclei (%) [6]: 21% and 32% | Population Healthy Nuclei (%) [6]: 65% and 62% | Population Hoechst High Intensity Objects (%) [6]: 2% and 5% | Population Membrane Permeable-Phenotype (%) [6]: 0% and 4% | Population Mitochondria Different-Phenotype (%) [6]: 9% and 13% | Population Mitotic Cells (%) [6]: 26% and 40% | Population Normal (%) [6]: 97% and 94% | Population Pyknosed Nuclei (%) [6]: 13% and 4% | Population Tubulin-Different-Phenotype (%) [6]: 45% and 44% | Total Cell Count [6]: 150 and 116

From ChEMBL document CHEMBL5724801, “EUbOPEN Chemogenomics Library - Multiplex” (2024)
